Experiment [1] is described as follows: Inhibition of Cryptococcus neoformans beta-carbonic anhydrase incubated for 15 mins prior to testing by stopped-flow CO2 hydration assay. In outline:
(§1)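 CO2 was 1.7–17 mM. Initial rates were taken from at least six traces of the first 5–10% of reaction over 10–100 s, with uncatalysed rates subtracted. Inhibitor dilutions were in water down to 0.01 nM, preincubated with enzyme 15 min at room temperature.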

A short description of experiment [2]: Inhibition of Brucella suis beta-carbonic anhydrase 1 incubated for 15 mins prior to testing by stopped-flow CO2 hydration assay. An outline of the steps:
(§2)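 Stopped-flow CO2 hydration; 0.2 mM phenol red read at 557 nm in 10 mM Hepes pH 7.4, 10 mM Tris-HCl, 0.1 M NaSO4; CO2 1.7–17 mM. Inhibitor (10 mM water stock, diluted down to 0.01 nM) preincubated with enzyme 15 min at room temperature. Initial rates from at least six traces of the first 5–10% of reaction, over 10–100 s, with uncatalysed rates subtracted.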

A short description of experiment [3]: Inhibition of Brucella suis beta-carbonic anhydrase 2 incubated for 15 mins prior to testing by stopped-flow CO2 hydration assay. In outline: as §2
A short description of experiment [4]: Inhibition of Leishmania donovani chagasi beta-carbonic anhydrase incubated for 15 mins prior to testing by stopped-flow CO2 hydration assay. An outline of the steps: as §1
The nature of experiment [5]: Selectivity ratio of Ki for human alpha-carbonic anhydrase 1 to Ki for Cryptococcus neoformans beta-carbonic anhydrase. An outline of the steps:
(§3)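 Ki ratio, human CA isoform Ki divided by pathogen β-CA Ki, used as an index of selectivity for the pathogen enzyme over the human enzyme.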

The nature of experiment [6]: Selectivity ratio of Ki for human alpha-carbonic anhydrase 1 to Ki for Brucella suis beta-carbonic anhydrase 1.
A short description of experiment [7]: Selectivity ratio of Ki for human alpha-carbonic anhydrase 1 to Ki for Brucella suis beta-carbonic anhydrase 2.
A short description of experiment [8]: Selectivity ratio of Ki for human alpha-carbonic anhydrase 1 to Ki for Leishmania donovani chagasi beta-carbonic anhydrase. An outline of the steps: as §3
The nature of experiment [9]: Selectivity ratio of Ki for human alpha-carbonic anhydrase 2 to Ki for Cryptococcus neoformans beta-carbonic anhydrase. In outline: as §3
The nature of experiment [10]: Selectivity ratio of Ki for human alpha-carbonic anhydrase 2 to Ki for Brucella suis beta-carbonic anhydrase 1.
The nature of experiment [11]: Selectivity ratio of Ki for human alpha-carbonic anhydrase 2 to Ki for Brucella suis beta-carbonic anhydrase 2.
Experiment [12] in a line: Selectivity ratio of Ki for human alpha-carbonic anhydrase 2 to Ki for Leishmania donovani chagasi beta-carbonic anhydrase. In outline:
as §3

In experiment [13] the test system is Brucella suis. The experiment can be described thus: Potency index, ratio of acetazolamide Ki to compound Ki for Brucella suis beta-carbonic anhydrase 1.
For experiment [14], the system named is Brucella suis. Description: Potency index, ratio of benzolamide Ki to compound Ki for Brucella suis beta-carbonic anhydrase 1.
Experiment [15] relates to Brucella suis. The experiment can be described thus: Potency index, ratio of dichlorphenamide Ki to compound Ki for Brucella suis beta-carbonic anhydrase 1.
Experiment [16] concerns Brucella suis. Description: Potency index, ratio of acetazolamide Ki to compound Ki for Brucella suis beta-carbonic anhydrase 2.
Experiment [17] has as its system Brucella suis. The experiment can be described thus: Potency index, ratio of benzolamide Ki to compound Ki for Brucella suis beta-carbonic anhydrase 2.
In experiment [18] the test system is Brucella suis. The experiment can be described thus: Potency index, ratio of dichlorphenamide Ki to compound Ki for Brucella suis beta-carbonic anhydrase 2.

Each structure is given as a SMILES string. Where only a bound is given, the exact number is not on record here.

The term Ki denotes the dissociation constant of the complex between target and ligand, obtained from inhibition or displacement. Low values mean tighter binding, high ones weaker binding. As for `NS(=O)(=O)c1ccc(CC/N=C/c2c(F)c(F)cc(F)c2F)cc1`, the Ki turned out to be 2.26 nM in experiment [1], 29.2 nM in experiment [2], 2.56 nM in experiment [3] and 107 nM in [4]. In addition, the Ratio Ki in experiment [5] is 1160; in experiment [6] it was 90.1; in experiment [7], 1030; in experiment [8] it was 24.5; in [9], 288; in [10], 22.3. In addition, the Ratio Ki in experiment [11] was 255; in experiment [12], 6.1; with Brucella suis [13] it was 2; in the experiment with Brucella suis [14], 2; with Brucella suis [15], 2; in the experiment with Brucella suis [16], 100. Besides, the Ratio Ki in the experiment on Brucella suis [17] and in the experiment on Brucella suis [18] was 100 throughout.
Regarding `NS(=O)(=O)c1ccc(CC/N=C/c2c[nH]c3ccc(Br)cc23)cc1`, the Ki in experiment [1] was determined as 0.95 nM; in experiment [2], 24.9 nM; in [3], 2.45 nM; in [4], 2030 nM. For the same molecule, the Ratio Ki in experiment [5] is 1840; in experiment [6], 70.2; in [7], 714; in [8] it was 0.9; in experiment [9], 627; in experiment [10] it was 23.9. Further, the Ratio Ki in experiment [11] worked out at 243; in [12] it was 0.3; in the experiment on Brucella suis [13], 2; with Brucella suis [14] it was 2; in the experiment on Brucella suis [15], 2; in the experiment on Brucella suis [16], 100. The Ratio Ki with Brucella suis [17] and in the experiment on Brucella suis [18] was 100 throughout.
`NS(=O)(=O)c1ccc(/N=C/c2ccccc2)c(F)c1`: the Ki in experiment [1] was 0.56 nM; in experiment [2], 11.5 nM; in [3] it was 2.31 nM; in experiment [4], more than 2500 nM. The Ratio Ki was 891 in [5]; 43.2 in experiment [6]; 216 in [7]; less than 0.2 in [8]; 1270 in [9]; 61.5 in experiment [10]. For the same molecule, the Ratio Ki in [11] came to 307; in [12], 0.3; in the experiment on Brucella suis [13], 2; in the experiment with Brucella suis [14], 2; with Brucella suis [15], 2; in the experiment on Brucella suis [16], 100. Also, the Ratio Ki in the experiment on Brucella suis [17] and with Brucella suis [18] was 100 in each case.

Values taken from ChEMBL document CHEMBL3596191, “Inhibition studies of bacterial, fungal and protozoan β-class carbonic anhydrases with Schiff bases incorporating sulfonamide moieties” (Bioorg Med Chem, 2015).
